Laboratory results as given in ChEMBL document CHEMBL3856243, “Structure-Activity Relationships and Kinetic Studies of Peptidic Antagonists of CBX Chromodomains” (J Med Chem, 2016).
Calls of active or inactive are those of the source. No cut-off for these calls is given here. Square brackets hold non-standard residues; d marks the D form. Peptide text beside a SMILES is read from it. * marks the point of attachment. Benzoyl(4-tBu) = CC(C)(C)c1ccc(C(=O)*)cc1; Lys(Et2) = CCN(CC)CCCC[C@H](N)C(=O)O

Assays:
[1] = biological target: T1, Chromobox protein homolog 8 (Homo sapiens, UniProt Q9HC52); test: Binding affinity to human N-terminal his-tagged CBX8 chromodomain (8 to 61 residues) expressed in Escherichia coli Rosetta BL21(DE3)pLysS by ITC method
T1 sequence (Q9HC52 whole entry): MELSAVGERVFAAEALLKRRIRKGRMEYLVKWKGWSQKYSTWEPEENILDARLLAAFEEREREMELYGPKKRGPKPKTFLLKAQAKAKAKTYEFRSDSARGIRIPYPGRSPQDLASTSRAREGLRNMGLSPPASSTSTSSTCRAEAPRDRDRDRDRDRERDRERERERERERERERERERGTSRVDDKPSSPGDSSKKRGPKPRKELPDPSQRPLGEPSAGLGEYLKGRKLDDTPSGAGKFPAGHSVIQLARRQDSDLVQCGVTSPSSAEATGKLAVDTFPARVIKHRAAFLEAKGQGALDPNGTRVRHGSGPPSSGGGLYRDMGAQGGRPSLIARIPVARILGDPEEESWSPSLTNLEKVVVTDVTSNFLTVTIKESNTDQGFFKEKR

[2] = biological target: Chromobox protein homolog 5 (Homo sapiens, UniProt P45973); test: Binding affinity to CBX5 chromodomain (unknown origin) by ITC method
Sequence of Chromobox protein homolog 5 (P45973 whole entry): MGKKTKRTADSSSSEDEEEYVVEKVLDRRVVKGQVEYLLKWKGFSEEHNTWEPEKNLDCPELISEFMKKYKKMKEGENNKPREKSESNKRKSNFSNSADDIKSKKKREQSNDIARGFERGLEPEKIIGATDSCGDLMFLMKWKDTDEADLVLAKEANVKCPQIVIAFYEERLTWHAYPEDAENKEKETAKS

[3] = biological target: Chromobox protein homolog 3 (Homo sapiens, UniProt Q13185); test: Binding affinity to CBX3 chromodomain (unknown origin) by ITC method
Sequence of Chromobox protein homolog 3 (Q13185 whole entry, the tested form may be a part): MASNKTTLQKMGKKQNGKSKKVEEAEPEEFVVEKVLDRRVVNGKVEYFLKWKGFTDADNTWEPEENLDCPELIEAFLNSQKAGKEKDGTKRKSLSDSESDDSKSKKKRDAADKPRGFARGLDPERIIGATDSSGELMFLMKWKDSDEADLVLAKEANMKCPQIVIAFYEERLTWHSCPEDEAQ

[4] = biological target: T2, Testis-specific chromodomain protein Y 1 (Homo sapiens, UniProt Q9Y6F8); test: Binding affinity to human N-terminal GST-tagged CDY1 chromodomain (1 to 101 residues) expressed in Escherichia coli Rosetta BL21(DE3)pLysS by ITC method
T2 sequence (Q9Y6F8 whole entry): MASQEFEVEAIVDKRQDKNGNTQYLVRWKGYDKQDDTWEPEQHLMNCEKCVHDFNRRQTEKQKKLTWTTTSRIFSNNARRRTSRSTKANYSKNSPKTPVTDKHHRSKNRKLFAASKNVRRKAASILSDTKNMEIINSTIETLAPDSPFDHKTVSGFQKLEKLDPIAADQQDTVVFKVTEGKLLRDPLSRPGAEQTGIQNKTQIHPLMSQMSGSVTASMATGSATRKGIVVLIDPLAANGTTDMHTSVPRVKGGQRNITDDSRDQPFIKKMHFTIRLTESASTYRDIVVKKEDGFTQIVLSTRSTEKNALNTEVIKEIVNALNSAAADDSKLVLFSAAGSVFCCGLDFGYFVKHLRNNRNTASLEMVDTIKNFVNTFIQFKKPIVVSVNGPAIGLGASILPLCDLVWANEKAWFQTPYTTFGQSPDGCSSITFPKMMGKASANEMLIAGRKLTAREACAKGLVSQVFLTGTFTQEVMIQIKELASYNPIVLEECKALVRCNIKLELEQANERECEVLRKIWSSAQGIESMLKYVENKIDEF

PC-3 = test: Antiproliferative activity against human PC3 cells assessed as reduction in cell count at 30 uM measured after 72 hrs by DAPI-staining based microscopic method; type: functional
Summary of the method: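 PC3 cells seeded at 400/well, adhered overnight, then given DMEM + 10% FBS with 30 µM compound or DMSO for 72 h; fixed in ice-cold methanol, rehydrated in PBS, nuclei stained with DAPI (0.05 µg/ml) and counted by high content microscopy; counts normalized to DMSO control (n ≥ 4).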

[5] = biological target: T3, Chromobox protein homolog 6 (Homo sapiens, UniProt O95503); test: Binding affinity to human N-terminal his-tagged CBX6 chromodomain (8 to 65 residues) expressed in Escherichia coli Rosetta BL21(DE3)pLysS by ITC method
T3 sequence (O95503 whole entry): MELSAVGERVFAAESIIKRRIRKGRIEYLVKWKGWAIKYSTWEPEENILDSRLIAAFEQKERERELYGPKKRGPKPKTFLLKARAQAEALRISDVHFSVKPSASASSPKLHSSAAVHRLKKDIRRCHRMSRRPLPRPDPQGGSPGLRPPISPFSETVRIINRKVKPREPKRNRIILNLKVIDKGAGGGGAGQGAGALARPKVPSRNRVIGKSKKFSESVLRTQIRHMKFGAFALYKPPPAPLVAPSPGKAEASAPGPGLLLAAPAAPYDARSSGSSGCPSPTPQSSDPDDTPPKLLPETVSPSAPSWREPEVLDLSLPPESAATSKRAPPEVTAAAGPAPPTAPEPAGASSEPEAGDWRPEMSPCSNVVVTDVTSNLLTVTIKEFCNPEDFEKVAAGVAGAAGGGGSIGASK

[6] = biological target: Chromobox protein homolog 1 (Homo sapiens, UniProt P83916); test: Binding affinity to CBX1 chromodomain (unknown origin) by ITC method
Sequence of Chromobox protein homolog 1 (P83916 whole entry, the tested form may be a part): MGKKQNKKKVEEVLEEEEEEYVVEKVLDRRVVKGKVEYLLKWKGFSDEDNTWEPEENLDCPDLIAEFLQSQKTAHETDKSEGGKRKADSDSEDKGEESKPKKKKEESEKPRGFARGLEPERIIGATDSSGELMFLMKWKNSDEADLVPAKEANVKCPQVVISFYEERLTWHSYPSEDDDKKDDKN

[7] = biological target: T4, Chromodomain Y-like protein (Homo sapiens, UniProt Q9Y232); test: Binding affinity to human N-terminal GST-tagged CDYL1b chromodomain (1 to 78 residues) expressed in Escherichia coli Rosetta BL21(DE3)pLysS by ITC method
T4 sequence (Q9Y232 whole entry): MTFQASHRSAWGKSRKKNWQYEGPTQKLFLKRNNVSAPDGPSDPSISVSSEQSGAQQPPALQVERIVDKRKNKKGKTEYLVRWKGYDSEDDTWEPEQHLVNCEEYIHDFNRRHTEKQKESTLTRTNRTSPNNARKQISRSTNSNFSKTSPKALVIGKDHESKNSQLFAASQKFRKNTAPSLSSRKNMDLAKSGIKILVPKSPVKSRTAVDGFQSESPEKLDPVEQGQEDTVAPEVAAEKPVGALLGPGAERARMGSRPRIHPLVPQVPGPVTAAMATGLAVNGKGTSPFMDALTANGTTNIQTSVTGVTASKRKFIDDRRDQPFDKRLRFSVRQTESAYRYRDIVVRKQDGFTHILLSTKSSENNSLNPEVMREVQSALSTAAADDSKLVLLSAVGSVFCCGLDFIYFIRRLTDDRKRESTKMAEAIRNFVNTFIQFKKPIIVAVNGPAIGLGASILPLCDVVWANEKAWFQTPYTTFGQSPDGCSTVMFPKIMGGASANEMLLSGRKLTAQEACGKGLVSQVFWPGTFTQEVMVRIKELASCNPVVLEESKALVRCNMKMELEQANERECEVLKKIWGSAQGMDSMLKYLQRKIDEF

[8] = biological target: T5, Chromobox protein homolog 2 (Homo sapiens, UniProt Q14781); test: Binding affinity to human N-terminal his-tagged CBX2 chromodomain (9 to 66 residues) expressed in Escherichia coli Rosetta BL21(DE3)pLysS by ITC method
T5 sequence (Q14781 whole entry): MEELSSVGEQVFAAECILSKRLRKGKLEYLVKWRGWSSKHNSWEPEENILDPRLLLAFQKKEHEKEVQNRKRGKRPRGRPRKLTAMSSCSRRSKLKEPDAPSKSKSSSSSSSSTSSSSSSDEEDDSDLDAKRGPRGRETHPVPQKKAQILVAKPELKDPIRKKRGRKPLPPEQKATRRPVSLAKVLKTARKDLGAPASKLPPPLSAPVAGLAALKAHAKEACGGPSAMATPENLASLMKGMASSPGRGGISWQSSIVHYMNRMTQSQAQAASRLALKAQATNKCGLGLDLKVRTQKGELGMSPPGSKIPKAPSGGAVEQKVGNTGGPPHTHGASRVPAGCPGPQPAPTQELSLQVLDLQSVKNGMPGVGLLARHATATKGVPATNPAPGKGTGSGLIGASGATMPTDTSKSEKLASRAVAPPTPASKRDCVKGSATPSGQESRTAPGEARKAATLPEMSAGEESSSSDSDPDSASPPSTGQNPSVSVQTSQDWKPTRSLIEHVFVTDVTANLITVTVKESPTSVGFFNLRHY

[9] = biological target: T6, Chromodomain Y-like protein 2 (Homo sapiens, UniProt Q8N8U2)
T6 sequence (Q8N8U2 whole entry): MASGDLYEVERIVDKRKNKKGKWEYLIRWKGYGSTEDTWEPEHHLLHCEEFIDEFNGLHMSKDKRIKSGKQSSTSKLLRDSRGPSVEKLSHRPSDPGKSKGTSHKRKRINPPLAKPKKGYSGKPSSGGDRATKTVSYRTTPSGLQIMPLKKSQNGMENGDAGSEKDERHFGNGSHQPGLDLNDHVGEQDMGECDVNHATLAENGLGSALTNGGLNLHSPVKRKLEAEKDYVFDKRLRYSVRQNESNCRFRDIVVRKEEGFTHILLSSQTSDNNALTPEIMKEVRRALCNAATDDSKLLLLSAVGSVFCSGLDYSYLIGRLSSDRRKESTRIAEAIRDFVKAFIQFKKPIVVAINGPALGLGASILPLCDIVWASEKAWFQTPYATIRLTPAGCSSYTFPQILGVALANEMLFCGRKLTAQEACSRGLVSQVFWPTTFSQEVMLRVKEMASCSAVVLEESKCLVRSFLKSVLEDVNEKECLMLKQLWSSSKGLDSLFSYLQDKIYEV

CCN(CC)CCCC[C@H](NC(=O)[C@H](CC(C)C)NC(=O)[C@H](C)NC(=O)[C@H](Cc1ccccc1)NC(=O)c1ccc(C(C)(C)C)cc1)C(=O)N[C@@H](CO)C(=O)OC ({Benzoyl(4-tBu)}-FAL[Lys(Et2)]S-OMe)
Kd [1]: 1200 nM
Kd [2]: > 100000 nM
Kd [3]: > 100000 nM
Kd [4]: 6300 nM
Activity (PC-3): Active
Kd [5]: 610 nM
Kd [6]: > 100000 nM
Kd [7]: 910 nM
Kd [8]: 1800 nM
Kd [9]: 850 nM
